Assay results from PubChem BioAssay.
For part of these data: Potency and affinity values are given separately. Activity calls are given as the source filed them.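 Rule for the calls, unless noted: active = active in primary screen and both duplicates, each dropping signal beyond three positive-control SD with fluorescence still positive; inactive = the rest.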

Target: Short transient receptor potential channel 4 (Mus musculus) (UniProt Q9QUQ5)
Test: block of DAMGO-driven TRPC4 calcium entry – cell-based, HEK293 TRPC4/mu-opioid, Fluo-4 calcium, dose response (AID 434942;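 active = primary screen inhibitor hit that blocks the TRPC4 channel at some tested dose, yielding a dose curve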)
Settings: HEK293 TRPC4/mu-opioid cells, DAMGO-evoked Fluo-4 calcium ratio; series mostly up to 20 µM

Short transient receptor potential channel 4 (Mus musculus), sequence (Q9QUQ5 whole entry, looked up): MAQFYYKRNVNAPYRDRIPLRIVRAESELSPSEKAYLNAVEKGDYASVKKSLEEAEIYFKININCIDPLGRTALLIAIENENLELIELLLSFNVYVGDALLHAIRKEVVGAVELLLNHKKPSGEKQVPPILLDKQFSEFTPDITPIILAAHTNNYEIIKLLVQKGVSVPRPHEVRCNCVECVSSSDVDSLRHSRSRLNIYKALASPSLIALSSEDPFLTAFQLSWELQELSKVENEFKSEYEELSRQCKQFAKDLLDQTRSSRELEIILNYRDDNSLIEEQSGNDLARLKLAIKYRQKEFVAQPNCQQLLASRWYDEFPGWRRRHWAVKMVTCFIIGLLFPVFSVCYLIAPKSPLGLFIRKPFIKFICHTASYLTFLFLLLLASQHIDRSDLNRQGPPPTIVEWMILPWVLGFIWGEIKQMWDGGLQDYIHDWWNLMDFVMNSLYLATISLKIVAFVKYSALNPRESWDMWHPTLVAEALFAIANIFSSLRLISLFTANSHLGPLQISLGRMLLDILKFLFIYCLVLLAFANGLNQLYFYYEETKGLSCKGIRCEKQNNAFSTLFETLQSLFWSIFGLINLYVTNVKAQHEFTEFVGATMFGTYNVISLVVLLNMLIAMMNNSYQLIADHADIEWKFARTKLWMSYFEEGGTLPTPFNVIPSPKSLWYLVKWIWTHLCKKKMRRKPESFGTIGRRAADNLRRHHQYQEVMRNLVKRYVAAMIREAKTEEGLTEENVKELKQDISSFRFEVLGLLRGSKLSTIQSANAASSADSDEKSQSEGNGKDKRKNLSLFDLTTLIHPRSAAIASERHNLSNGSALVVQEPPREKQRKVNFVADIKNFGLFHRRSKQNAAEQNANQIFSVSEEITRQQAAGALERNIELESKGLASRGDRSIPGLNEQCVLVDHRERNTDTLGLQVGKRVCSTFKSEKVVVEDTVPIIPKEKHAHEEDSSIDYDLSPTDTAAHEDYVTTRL

SMILES | outcome
COc1ccc(C[C@@H]2c3cc(O)c(OC)cc3CCN2C)cc1O | inactive
CCN1CCN(Cc2cc(Br)ccc2O)CC1 | inactive
CN(CCOc1ccc(C=C2C(=O)NC(=O)NC2=O)cc1)c1ccccn1 | inactive
CCC1=Nc2cc(C(=O)N3CCC4(CC3)OCCO4)ccc2Sc2ccc(Br)cc21 | inactive
COc1ccc2[nH]cc(CCN(C)C)c2c1 | inactive
Clc1ccc(OCC#CCN2CCCC2)cc1 | inactive
Nc1ccccc1-[n+]1c(-c2ccccc2)cc(-c2ccccc2)cc1-c1ccccc1 | inactive
CCOC(=O)C(O)(c1ccc(NC(=S)NC(=O)c2ccc(Cl)cc2Cl)c(C)c1)C(F)(F)F (stereo not drawn) | inactive
CCc1ccc(OCCCN=C(C)c2c(O)n(C)c(=O)n(C)c2=O)cc1 | inactive
Cc1cccc(N=Cc2c(O)n(-c3ccccc3C)c(=O)[nH]c2=O)c1 | inactive

Target: Short transient receptor potential channel 6 (Mus musculus) (UniProt Q61143)
Sequence (Q61143 whole entry, looked up): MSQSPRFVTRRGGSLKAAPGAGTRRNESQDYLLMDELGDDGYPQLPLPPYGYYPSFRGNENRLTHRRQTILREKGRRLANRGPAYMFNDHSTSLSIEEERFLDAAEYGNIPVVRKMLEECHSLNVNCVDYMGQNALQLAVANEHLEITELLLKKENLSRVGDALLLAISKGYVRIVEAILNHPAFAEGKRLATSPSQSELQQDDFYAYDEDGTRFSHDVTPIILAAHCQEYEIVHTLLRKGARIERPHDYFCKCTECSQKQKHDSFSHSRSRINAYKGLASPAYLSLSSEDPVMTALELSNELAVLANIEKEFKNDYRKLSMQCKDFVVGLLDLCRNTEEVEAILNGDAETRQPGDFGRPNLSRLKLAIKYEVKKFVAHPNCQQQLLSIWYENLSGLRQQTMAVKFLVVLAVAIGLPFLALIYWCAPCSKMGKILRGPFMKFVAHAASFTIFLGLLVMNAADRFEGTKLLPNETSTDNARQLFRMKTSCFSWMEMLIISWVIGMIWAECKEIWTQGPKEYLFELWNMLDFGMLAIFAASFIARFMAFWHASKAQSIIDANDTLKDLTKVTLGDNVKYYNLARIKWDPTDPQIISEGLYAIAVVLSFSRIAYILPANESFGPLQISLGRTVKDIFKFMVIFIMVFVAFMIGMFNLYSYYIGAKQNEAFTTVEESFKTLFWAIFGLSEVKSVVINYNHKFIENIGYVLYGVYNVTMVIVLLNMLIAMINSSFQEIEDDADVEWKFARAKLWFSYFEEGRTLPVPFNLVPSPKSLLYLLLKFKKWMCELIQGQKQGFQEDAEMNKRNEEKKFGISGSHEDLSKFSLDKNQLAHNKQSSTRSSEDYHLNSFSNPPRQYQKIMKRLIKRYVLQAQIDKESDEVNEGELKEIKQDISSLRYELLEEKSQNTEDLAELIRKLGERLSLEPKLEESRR
Test: TRPC6 blockade by TRPC4 inhibitor hits – cell-based, HEK293, membrane potential dye, duplicate, selectivity assay for TRPC4 inhibitor project, confirmation (AID 434948)
Settings: HEK293 TRPC6, membrane potential dye fluorescence, at 10 µM; inhibition: stronger effect = higher value, stimulated with maximal-effect acetylcholine unless noted; outcome: stimulated with maximal-effect acetylcholine unless noted
Method in brief: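 Material – TRPC6-expressing HEK293 cells · Repeats – two replicates · Read-out basis – control-normalized integrated fluorescence ratio · Schedule – 45 min RT dye load, 110 s compound, 110 s agonist read · Reagent – acetylcholine at maximal (ECmax) concentration, added after compound · Detection – kinetic fluorescence of membrane potential dye with 5 s baseline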

SMILES | outcome | inhibition
Cc1ccsc1C(=O)C1CCCN(Cc2ccccc2O)C1 (stereo not drawn) | inactive | 
COc1ccc(C[C@@H]2c3cc(O)c(OC)cc3CCN2C)cc1O | inactive | 
CCC1=Nc2cc(C(=O)N3CCC4(CC3)OCCO4)ccc2Sc2ccc(C)cc21 | inactive [setting not given] | 
Cc1ccc(CN2C3CCCC2CC(NC(=S)NCc2ccccc2)C3)cc1 (stereo not drawn) | inactive | 
COc1ccc(Br)cc1CN1CCN(C(=O)Cc2ccccc2)CC1 | inactive | 
CC(C)CN(CC(C)C)c1ccc(C=C2C(=O)NC(=S)NC2=O)cc1[N+](=O)[O-] | inactive [setting not given] | 
CCOC(=O)C1(CCc2ccccc2)CCN(Cc2cccc3c2OCO3)CC1 | inactive | 
COc1ccc(CN2CCCC(C(=O)c3sccc3C)C2)cc1O (stereo not drawn) | inactive | 
CCN1CCN(Cc2cc(Br)ccc2O)CC1 | inactive | 
CCN(CC)c1ccc([N+](=O)[O-])c2cccnc12 | inactive | 
CN(CCOc1ccc(C=C2C(=O)NC(=O)NC2=O)cc1)c1ccccn1 | inactive [setting not given] | 
CCN(CC)CC(=O)Nc1ccc(Cl)cc1C(=O)c1ccccc1 | inactive | 
COc1cccc(O)c1CN1CCCC(C(=O)c2sccc2C)C1 (stereo not drawn) | inactive | 
CCC1=Nc2cc(C(=O)N3CCC4(CC3)OCCO4)ccc2Sc2ccc(Br)cc21 | inactive [setting not given] | 
COc1ccc2[nH]cc(CCN(C)C)c2c1 | inactive [setting not given] | 
CC(=O)OC1(c2ccccc2)CCN(C2CCCCC2)CC1C (stereo not drawn) | inactive [setting not given] | 
CCOC(=O)C1(c2ccccc2)CCN(CC(=O)Nc2ccc(C)cc2)CC1 | inactive [setting not given] | 
COc1ccc(O)c(CN2CCCC(C(=O)c3sccc3C)C2)c1 (stereo not drawn) | inactive | 
Clc1ccc(OCC#CCN2CCCC2)cc1 | inactive | 

SMILES | outcome | inhibition
O=C(c1cccc(C(F)(F)F)c1)C1CCCN(Cc2ccccc2O)C1 (stereo not drawn) | inactive | 
CCOC(=O)C1(CCc2ccccc2)CCN(Cc2ccco2)CC1 | inactive | 
Nc1ccccc1-[n+]1c(-c2ccccc2)cc(-c2ccccc2)cc1-c1ccccc1 | inactive | 
CCc1nccc2c1[nH]c1ccccc12 | inactive | 
CCOC(=O)C(O)(c1ccc(NC(=S)NC(=O)c2ccc(Cl)cc2Cl)c(C)c1)C(F)(F)F (stereo not drawn) | inactive | 
COc1ccc(OC)c(N2Cc3ccccc3C2=N)c1 | inactive | 
CCOc1c(Cl)cc(CNC(C)C(O)c2ccccc2)cc1OC (stereo not drawn) | inactive | 
Cc1cccc(N2CCc3c2nc2ccccc2c3N)c1 | inactive | 
COc1ccc(C)cc1NC1=NC(C)(C)CS1 | inactive | 
N=c1n(CCO)c2ccccc2n1Cc1ccccc1 | inactive | 
CCc1ccc(OCCCN=C(C)c2c(O)n(C)c(=O)n(C)c2=O)cc1 | inactive [setting not given] | 
O=C(CN1CCCC1)Nc1ccc(Cl)cc1C(=O)c1ccccc1 | inactive | 
O=C(c1ccc(Cl)cc1)C1CCCN(C2CCSCC2)C1 (stereo not drawn) | inactive | 
Cc1ccc(C2CN(C)CC2C(=O)c2ccc(F)cc2)cc1 (stereo not drawn) | inactive | 
O=C(Cc1ccccc1)N1CCN(Cc2cccc(Br)c2)CC1 | inactive | 
Cc1cccc(N=Cc2c(O)n(-c3ccccc3C)c(=O)[nH]c2=O)c1 | inactive [setting not given] | 
CC(Cc1ccccc1Sc1ccccc1O)N(C)C (stereo not drawn) |  | 50.5% (active)
COc1ccc(OC)c(CN2CCCC(C(=O)c3sccc3C)C2)c1 (stereo not drawn) | inactive | 
CCCCc1ncc(CN2CCCC(C(=O)c3ccc(SC)cc3)C2)[nH]1 (stereo not drawn) | inactive | 
